Hits are enriched below; roughly 5.4% of the tested compounds scored in any of these assays.
tolC growth inh – growth inhibitors of E. coli tolC mutant, primary screen, strain BW25113 ΔtolC::kan, 384-well; OD615; growth inhibition, % at 10 µM (by protocol); 65,000 compounds, 2.2% hits;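 active = growth inhibition at or above a cutoff equal to the mean over every tested compound plus 3 SD, cut at about 60% in these data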;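 also: growth measured after 20 h incubation at 37 °C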
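test system = E. coli BW25113 ΔtolC::kan bacteria | medium = LB with kanamycin 50 µg/mL | signal = OD at 615 nm | schedule = 37 °C, 20 h exposure | evaluation = % inhibition of E. coli growth | compound dosing = one dose of 10 µM final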
E coli WT exp – growth inhibitors of wild-type E. coli, primary screen, strain BW25113, expanded library, OD600; OD600 absorbance; growth inhibition, % at 100 µM; 98,000 compounds, 0.15% hits;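 active = growth inhibition above about 50% at one test dose, limit read from the data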;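 also: growth measured after 20 h incubation at 37 °C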
PLAP activator – PLAP enzyme activators, biochemical, luminescence, HTS; Alkaline phosphatase, placental type (Homo sapiens), P05187; purified PLAP enzyme, luminescent substrate read-out; stronger effect = higher value; activation fold at 20 µM; 96,000 compounds, 1.2% hits; AID 696, 2007; in the data active = activation fold above about 2
PostGolgi ctrl – growth inhibition of yeast control strain, primary screen, counter-screen for post-Golgi transport modulator project; inhibition, % at 10 µM; 98,000 compounds, 5% hits; efflux-deficient yeast background strain, growth absorbance A615, 16 h
PostGolgi yeast – phenotypic screen on post-Golgi transport, primary screen | inhibition, % at 10 µM | 98,000 compounds, 0.9% hits | AID 739, 2007 | post-Golgi transport phenotypic cell assay;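 also: yeast cells grown in 1536-well plates; yeast grown about 18 h at 30C before absorbance read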
HePTP inhibitor – inhibitors of human HePTP phosphatase, primary screen, biochemical, absorbance, leukemia target; Tyrosine-protein phosphatase non-receptor type 7 (Homo sapiens), P35236; recombinant HePTP phosphatase activity, OD absorbance; inhibition, % at 20 µM; 110,000 compounds, 0.64% hits; AID 521, 2006; in the data active = inhibition above about 50%;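 also: plate controls were vehicle for no effect and reference inhibitor for full effect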
Target sequence (P35236 whole entry, looked up): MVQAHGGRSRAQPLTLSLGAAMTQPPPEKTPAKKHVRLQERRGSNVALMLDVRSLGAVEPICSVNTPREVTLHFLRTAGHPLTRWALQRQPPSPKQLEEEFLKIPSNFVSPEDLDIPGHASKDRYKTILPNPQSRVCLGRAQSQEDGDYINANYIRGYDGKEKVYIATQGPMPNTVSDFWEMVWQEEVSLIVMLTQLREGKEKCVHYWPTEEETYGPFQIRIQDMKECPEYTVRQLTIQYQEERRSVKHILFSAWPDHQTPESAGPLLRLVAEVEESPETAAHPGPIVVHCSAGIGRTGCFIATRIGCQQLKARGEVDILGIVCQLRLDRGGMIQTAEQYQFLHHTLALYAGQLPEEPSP
An asterisk follows results filed as active; nt = no result given. Rule as the data show it, unless noted: active = inhibition above about 30%; inactive = the rest.

SMILES	tolC growth inh	E coli WT exp	PLAP activator	PostGolgi ctrl	PostGolgi yeast	HePTP inhibitor
CCCCOC(=O)C(C#N)c1nc2ccccc2nc1N1CCOCC1 (stereo not drawn)	14	3	1.3	37*	0	3
O=[N+]([O-])c1ccc2c(c1)C(N1CCOCC1)/C(=C/COc1ccc(F)cc1)O2 (stereo not drawn)	nt	-6	1.4	8	2	nt
O=C(O)CCC(=O)N1CCc2cc(S(=O)(=O)N3CCC(Cc4ccccc4)CC3)ccc21	100*	-12	1.3	nt	5	-10
O=C(c1cccs1)N(Cc1nc2sc3c(c2c(=O)[nH]1)CCCC3)C1CCCC1	90*	-9	1.6	11	9	3
Cc1ccc(C2C3=C(CC(C)(C)CC3=O)N(CCN3CCOCC3)C3=C2C(=O)CC(C)(C)C3)cc1	1	6	2.1*	10	-4	-1
Nc1c(C(=O)NC2CC2)c2nc3ccccc3nc2n1-c1ccc2c(c1)OCO2	-16	-13	1	10	-5	3
Cc1ccc2c(c1C)NC(C(=O)O)C1CC=CC21 (stereo not drawn)	-11	-15	1.3	0	-13	nt
Cc1ccc(C2(C)NC(=O)N(CC(=O)Nc3cc(C)on3)C2=O)cc1 (stereo not drawn)	nt	6	1.1	31*	-1	nt
COc1ccc(C)cc1NC(=O)C(=O)NCc1ccco1	nt	nt	nt	nt	nt	11
c1ccc(-c2ccc(OCCCn3cncn3)cc2)cc1	3	3	1	89*	97*	2
O=C(O)c1ccc([N+](=O)[O-])c2c1NC(c1ccccc1)C1CC=CC21 (stereo not drawn)	nt	nt	nt	nt	nt	88*
O=C(CC1S/C(=N\N=C2/CCCc3ccccc32)NC1=O)Nc1ccc(Cl)cc1Cl (stereo not drawn)	nt	nt	nt	nt	nt	5
CCN(CC)c1nc2cc(OC)ccc2cc1C#N	34	4	1.3	-3	39*	10
CCOc1ccccc1-n1c(SCC(=O)N(CC)CC)nnc1-c1ccccn1	-15	-1	1	40*	-1	8
CC(=O)NC12CC3(C)CC(C)(C1)CC(NC(C)=O)(C3)C2	nt	nt	nt	nt	nt	2
CCn1c(CNC(=O)COc2ccc(C(C)C)cc2)nnc1SCC(=O)Nc1ccc(F)cc1	nt	2	1.7	14	7	nt
CCn1c(CNc2ccc(Cl)cc2)nnc1SCC(=O)NCc1ccccc1	nt	12	1.6	9	16	6
O=C1CC(O)(C(F)(F)F)Oc2c1ccc1ccccc21 (stereo not drawn)	97*	35	1.1	37*	5	4
O=C1CN(C(=O)c2cc(Br)c(Br)s2)c2ccccc2N1	nt	-4	1.1	37*	-3	nt
Cc1cc(C(=O)CSc2nc3ccccc3o2)c(C)n1C1CC1	76*	-6	0.9	23	3	5
Cc1cccn2c(=O)c(C=O)c(N3CCC(C)CC3)nc12	nt	nt	nt	nt	nt	6
Cn1nc(-c2ccc(N3CCOCC3)c(NS(=O)(=O)c3ccc(Cl)cc3)c2)c2ccccc2c1=O	nt	-3	1.1	30*	-11	nt
Brc1cc2c(cc1Cn1c(-c3cncs3)nc3ccccc31)OCO2	2	-3	1.1	7	16	6
C=CCn1c(SCc2cccc3ccccc23)nnc1-c1cccnc1	nt	8	1	2	4	nt
COc1cc(/C=C/c2[nH]c(=O)[nH]c(=O)c2[N+](=O)[O-])cc(Br)c1O	nt	nt	nt	nt	nt	6
SMILES	tolC growth inh	E coli WT exp	PLAP activator	PostGolgi ctrl	PostGolgi yeast	HePTP inhibitor
CCOC(=O)c1c(C)[nH]c(C(=O)OC/C(O)=C(\C#N)c2nc3ccccc3[nH]2)c1C	6	7	2.1*	-14	-5	8
COc1ccccc1-c1c(C(F)(F)F)oc2cc(OC(=O)c3ccc(Cl)cc3)ccc2c1=O	nt	nt	nt	nt	nt	6
O=C(CCc1n[nH]c(=O)[nH]c1=O)N/N=C/c1ccc(C(F)(F)F)cc1	nt	nt	nt	nt	nt	-10
O=S(=O)(c1ccc(F)c(F)c1)N1CCN(Cc2ccc3c(c2)OCO3)CC1	7	-1	0.9	12	7	6
NC(=O)c1cc(Br)cc2c3c([nH]c12)CCCC3	56	-4	0.9	78*	5	10
CC1=NCCN1S(=O)(=O)c1ccccc1[N+](=O)[O-]	nt	nt	nt	nt	nt	3
CCCn1c(SCC(=O)N2CCCc3ccccc32)nnc1-c1ccco1	11	-3	0.9	36*	-7	8
Cc1cc(N2CCN(C(=O)c3ccco3)CC2)n2ncc(-c3ccccc3)c2n1	25	-4	1.1	102*	101*	13
N#Cc1c(N)n(-c2ccc(Br)cc2)c2nc3ccccc3nc12	nt	nt	nt	nt	nt	-5
COc1cccc(NC(=O)C2c3ccccc3Oc3ccccc32)c1	nt	nt	nt	nt	nt	-2
Cc1cc(C)cc(NC(=S)NC(=O)CCN2C(=O)c3ccccc3C2=O)c1	nt	11	0.9	92*	87*	nt
CC(C)(C)OC(=O)N[C@@H](Cc1ccccc1)c1nnc(S(=O)(=O)Cc2ccccc2)o1	3	1	1.1	10	17	2
COc1cccc(-c2nnc(NC(=O)c3ccccc3Br)o2)c1	72*	nt	nt	nt	nt	9
COc1ccc(OC)c(S(=O)(=O)N(C)CC(=O)O)c1	-15	5	1.1	-1	1	4
COc1ccc2c(c1)c1nnc(SC)nc1n2C	5	-3	1	87*	58*	4
NS(=O)(=O)c1ccc(-c2ccc(/C=C3/SC(=S)N(C4CCCCC4)C3=O)o2)cc1	nt	nt	nt	nt	nt	16
O=C(Nc1ccc(S(=O)(=O)N2CCc3ccccc32)cc1)c1cccc([N+](=O)[O-])c1	nt	nt	nt	nt	nt	-3
COc1ccc(C(=O)Nc2ccc(S(=O)(=O)NCc3ccco3)cc2)cc1OC	-9	-2	1	33*	-5	0
CCOc1ccccc1N1CCN(S(=O)(=O)c2ccc(OC)cc2)CC1	nt	nt	nt	nt	nt	-5
Clc1ccc(-c2nc3cnccn3c2NC2CCCC2)cc1	nt	7	1.1	31*	22	nt
O=C(COCC(=O)Nc1cccc(C(F)(F)F)c1)Nc1cccc(C(F)(F)F)c1	nt	1	1.2	43*	3	nt
O=C1NC(=S)S/C1=C/c1ccc(-c2ccc(C(=O)O)c(Cl)c2)o1	nt	nt	nt	nt	nt	6
COCCNC(=O)Cn1cc2c(n1)CCC(C)C2 (stereo not drawn)	-6	6	1.1	-3	-6	3
Cc1ccc(S(=O)(=O)NC(CC(=O)n2nc(C)cc2C)c2ccccc2)cc1 (stereo not drawn)	nt	0	1.1	35*	-5	nt
Cc1ccc(OCc2nc(C#N)c(NCc3ccc4c(c3)OCO4)o2)cc1	81*	-11	1.2	31*	1	4
O=C(Nc1cccc(-c2nc3ccccc3s2)c1)c1cc2ccccc2oc1=O	nt	nt	nt	nt	nt	0
Cc1ccc(C2C(C(=O)c3sc(C)nc3C)=C(O)C(=O)N2CCCN(C)C)o1 (stereo not drawn)	-22	nt	1	nt	nt	2
O=C(CCCSc1nc(-c2ccco2)cc(C(F)(F)F)n1)Nc1ccc2c(c1)OCO2	79*	-6	1.1	10	-1	-2
